Reference: ChEMBL document CHEMBL4130582, “Total Synthesis of Reniochalistatin E” (J Nat Prod, 2017)
Residues, ends and D or L forms follow the SMILES beside them. *: point of attachment. Boc = CC(C)(C)OC(=O)*

Experiments:
Type in all cases: functional, cell-based
A549 = assay: Cytotoxicity against human A549 cells after 72 hrs by Alamar Blue assay; settings: A549, 72 h
Outline: (§1)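 A549 or HeLa cells in RPMI1640 + 10% FBS at 37 °C, 5% CO2. Seeded 1500 cells/well and left to adhere 2−3 h, then given compound diluted from DMSO stock in media (31.6 nM to 200 μM), in triplicate. After 69 h, Alamar Blue was added for 3 h more; fluorescence read at ex 560/em 590 nm. Doxorubicin and etoposide served as positive controls, untreated wells as negative. IC50 taken from ≥3 independent experiments.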

HeLa = assay: Cytotoxicity against human HeLa cells after 72 hrs by Alamar Blue assay; outline: as §1
[1] = Cytotoxicity against human MiaPaCa cells after 72 hrs by Alamar Blue assay; settings: MIA PaCa-2, 72 h
Outline: as §1, with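 “Mia PaCa-2” for “A549 or HeLa cells”, “DMEM” for “RPMI1640”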

U-937 = assay: Cytotoxicity against human U937 cells after 72 hrs by Alamar Blue assay; settings: U-937, 72 h
Outline: (§2)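 Nonadherent cells in RPMI1640 + 10% FBS at 37 °C, 5% CO2. Compound from DMSO stock was diluted in media (31.6 nM to 200 μM) and plated in triplicate; cells (2000/well) were added afterwards. After 69 h, Alamar Blue was added for 3 h more; fluorescence read at ex 560/em 590 nm. Doxorubicin and etoposide served as positive controls. IC50 taken from ≥3 independent experiments.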

RPMI-8226 = assay: Cytotoxicity against human RPMI8226 cells after 72 hrs by Alamar Blue assay; settings: RPMI-8226, 72 h; outline: as §2
[2] = Cytotoxicity against human MM1R cells after 72 hrs by Alamar Blue assay; settings: MM.1R; outline: as §2

Compound | IC50 (A549) [µM] | IC50 (HeLa) [µM] | IC50 [1] [µM] | IC50 (U-937) [µM] | IC50 (RPMI-8226) [µM] | IC50 [2] [µM]
CC[C@H](C)[C@@H]1NC(=O)[C@H](C(C)C)NC(=O)[C@@H]2CCCN2C(=O)[C@H](Cc2c[nH]c3ccccc23)NC(=O)[C@H](CC(C)C)NC(=O)[C@@H]2CCCN2C(=O)[C@H]([C@@H](C)CC)NC(=O)[C@@H]2CCCN2C1=O (cyclo(IPIPLWPV)) | > 20 | 16.9 | > 20 | 12.4 | 4.5 | > 11.2
H-IPLWPVIP-OH | > 20 | 18.4 | > 20 | > 20 | 16.4 | > 20
CC[C@H](C)[C@H](NC(=O)[C@@H](NC(=O)[C@@H]1CCCN1C(=O)OC(C)(C)C)C(C)C)C(=O)N1CCC[C@H]1C(=O)N[C@H](C(=O)N1CCC[C@H]1C(=O)N[C@@H](CC(C)C)C(=O)N[C@@H](Cc1c[nH]c2ccccc12)C(=O)OC)[C@@H](C)CC (Boc-PVIPIPLW-OMe) | > 20 | > 20 | 19.1 | > 20 | > 20 | > 20
H-PVIPIPLW-OH | > 20 | > 20 | > 20 | 9.5 | > 20 | > 20
CC[C@H](C)[C@H](NC(=O)OC(C)(C)C)C(=O)N1CCC[C@H]1C(=O)N[C@@H](CC(C)C)C(=O)N[C@@H](Cc1c[nH]c2ccccc12)C(=O)N1CCC[C@H]1C(=O)N[C@H](C(=O)N[C@H](C(=O)N1CCC[C@H]1C(=O)OC)[C@@H](C)CC)C(C)C (Boc-IPLWPVIP-OMe) | > 20 | > 20 | > 20 | > 20 | > 20 | > 20
